Measured values as given in ChEMBL document CHEMBL1126156, “Multivariate analysis by the minimum spanning tree method of the structural determinants of diphenylethylenes and triphenylacrylonitriles implicated in estrogen receptor binding, protein kinase C activity, and MCF7 cell proliferation” (J Med Chem, 1992).

Tests used:
MCF7S [1] = experiment: Cytostatic activity against MCF-7 cell proliferation.; assay type: functional, Homo sapiens; set-up: concentration or dose not given beside the values
In short: (§1)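 MCF-7 cells in phenol red-free charcoal-treated medium given 10⁻⁶ M E2 plus test compound (3–10 μM), 6 days of growth. DNA expressed as percent of E2-treated cells. IC30 is the concentration giving 30% inhibition. Percent inhibition taken at 10⁻⁵ M, or at 10⁻⁶ M in a second series. Means of two experiments.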

[2] = biological target: T1, Protein kinase C, PKC; classical (Rattus norvegicus) (UniProt P05696+P68403+P63319); experiment: The percent stimulation or inhibition of protein kinase C III activity was determined for phosphatidylserine (PS) and diolein(PS+DO) in the presence of [Ca2+]; assay type: protein assay; set-up: concentration or dose not given beside the values; conditions: values are per cent of control
In short: (§2)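 Type III (α) PKC purified from rat brain soluble fraction, assayed with calf thymus H1 histone, 0.1 mM Ca2+, 5 mM magnesium acetate, 10 μM [32P]ATP, 2 μg/mL phosphatidylserine plus 0.2 μg/mL diolein. Compounds mostly at 10⁻⁴ M; activity expressed as percent of control.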

MCF7S [3] = experiment: Agonistic activity in MCF-7 cell proliferation.; assay type: functional, Homo sapiens
In short: (§3)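 MCF-7 cells grown in phenol red-free medium with 5% dextran-coated charcoal-treated serum, tested 10 pM to 1 μM. DNA content read after growth. Agonism expressed relative to the maximum response with E2 (=100%), whatever the concentration. EC50 (50% of maximum response) taken from two separate experiments.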

[4] = biological target: T1, Protein kinase C, PKC; classical (Rattus norvegicus); experiment: Percent stimulation or inhibition of protein kinase C III activity for phosphatidylserine (PS) in the presence of [Ca2+].; assay type: protein assay; set-up: concentration or dose not given beside the values; conditions: values are per cent of control
In short: (§4)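 Purified type III (α) PKC from rat brain soluble fraction. Substrate calf thymus H1 histone with 0.1 mM Ca2+, 5 mM magnesium acetate, 10 μM [32P]ATP and 2 μg/mL phosphatidylserine, no diolein. Most compounds at 10⁻⁴ M, given as percent of control activity.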

Rattus norvegicus = organism: Rattus norvegicus; experiment: Percent stimulation or inhibition of protein kinase C III activity for protamine sulfate in the presence of EGTA.; set-up: concentration or dose not given beside the values; conditions: values are per cent of control
In short: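 Rat brain type III (α) PKC, purified, with protamine sulfate as substrate and 0.5 mM EGTA in place of Ca2+, phosphatidylserine and diolein; 5 mM magnesium acetate, 10 μM [32P]ATP. Most compounds at 10⁻⁴ M; percent of control activity.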

[5] = biological target: T1, Protein kinase C, PKC; classical (Rattus norvegicus); experiment: (§5) Percent stimulation or inhibition of protein kinase C with [Ca2+] for phosphatidylserine and diolein(PS+DO); assay type: protein assay; set-up: concentration or dose not given beside the values; conditions: values are per cent of control; in short: as §2
[6] = biological target: T1, Protein kinase C, PKC; classical (Rattus norvegicus); experiment: Percent stimulation or inhibition of protein kinase C with [Ca2+] for phosphatidylserine (PS); assay type: protein assay; in short: as §4
BT-20 [7] = experiment: (§6) Cytotoxic effect on ER-negative BT20 cell proliferation; assay type: functional, Homo sapiens; set-up: concentration or dose not given beside the values
In short: (§7)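 ER-negative BT20 cells, no E2, test compound at 3–10 μM for 6 days. DNA read as percent of untreated control. IC30 is the concentration inhibiting growth by 30%; percent inhibition taken at 10⁻⁵ M. Means of two experiments, triplicate wells.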

[8] = biological target: Estrogen receptor (Bos taurus) (UniProt Q9XSB5+P49884); experiment: Relative binding affinity for calf uterus estrogen receptor after 2 hr at 0 degree C; assay type: protein assay
In short: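 Calf uterus cytosol ER incubated 2 h at 0 °C with [6,7-3H]-17β-estradiol and competitor. RBA given relative to estradiol (=100%), mean of at least four determinations.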

MCF7S [9] = experiment: Agonist activity against MCF-7 cell proliferation; assay type: functional, cell-based; conditions: Homo sapiens; in short: as §3
MCF7S [10] = experiment: Antagonist activity against MCF-7 cell proliferation; assay type: functional, Homo sapiens
In short: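 Phenol red-free MCF-7 cultures with 5% dextran-coated charcoal-treated serum, stimulated by 0.1 nM E2. Proliferation read as DNA content after 8 days relative to E2 alone. Percent antagonism is the inhibition at 10⁻⁶ M test compound versus 10⁻¹⁰ M E2. IC50 (50% of maximum response) from two separate experiments.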

MCF7S [11] = experiment: Cytotoxic effect on MCF-7 cell proliferation; assay type: functional; conditions: Homo sapiens; in short: as §1
BT-20 [12] = experiment: as §6; assay type: functional; conditions: Homo sapiens; in short: as §7
[13] = biological target: T1, Protein kinase C, PKC; classical (Rattus norvegicus); experiment: as §5; assay type: protein assay; conditions: values are per cent of control; in short: as §2

Row | Compound | Inhibition (MCF7S [1]) [%] | residual activity [2] [%] | Agonism (MCF7S [3]) [%] | residual activity [4] [%] | residual activity (Rattus norvegicus) [%] | residual activity [5] [%] | residual activity [6] [%] | residual activity ([6]; values are per cent of control) [%] | Inhibition (BT-20 [7]) [%] | RBA [8] [%] | EC50 (MCF7S [9]) [nM] | Antagonism (MCF7S [10]) [%] | IC30 (MCF7S [11]) [nM] | IC30 (BT-20 [12]) [nM] | residual activity [13] [%]
1 | CCC(=C(c1ccc(O)cc1)c1ccc(OCCN(C)C)cc1)c1ccccc1 | 81 | 2 | 10 | 27 | 94 | – | – | – | – | – | – | – | – | – | –
2 | N#C/C(=C(/c1ccccc1)c1ccc(O)cc1)c1ccccc1 | 12 | 104 | 94 | 96 | 94 | – | – | – | – | – | – | – | – | – | –
3 | CC(C)Oc1ccc(/C(=C(/C#N)c2ccccc2)c2ccc(O)cc2)cc1 | 57 | – | 22 | – | – | 94 | 170 | – | – | – | – | – | – | – | –
4 | CN(C)Cc1cc(C(=C(C#N)c2ccccc2)c2ccc(O)c(CN(C)C)c2)ccc1O | 36 | – | 31 | – | – | – | – | 26 | – | – | – | – | – | – | –
5 | COc1ccc(/C(=C(\C#N)c2ccccc2)c2ccc(O)cc2)cc1 | 36 | 100 | 26 | 100 | 100 | – | – | – | – | – | – | – | – | – | –
6 | CC/C(=C(/c1ccccc1)c1ccc(OCCN(C)C)cc1)c1ccccc1 | 79 | – | 100 | 36 | – | 30 | 36 | – | – | – | – | – | – | – | –
7 | CC(C)Oc1ccc(/C(=C(\C#N)c2ccccc2)c2ccc(O)cc2)cc1 | 61 | 101 | 33 | 138 | 86 | – | – | – | – | – | – | – | – | – | –
8 | Oc1ccc(C(=C2CCCC2)c2ccc(O)cc2)cc1 | 6 | 42 | 100 | – | 40 | – | – | – | 10 | 23 | 130 | 1 | – | – | –
9 | CCN(CC)CCOc1ccc(/C(=C(/C#N)c2ccccc2)c2ccc(O)cc2)cc1 | 77 | – | 16 | 20 | – | 2 | 20 | – | – | – | – | – | – | – | –
10 | CC(C)N(CCOc1ccc(C(C#N)=C(c2ccccc2)c2ccccc2)cc1)C(C)C | 30 | 23 | 93 | – | 103 | – | – | 46 | 36 | 0.1 | 11 | 10 | 10000 | 9000 | –
11 | N#C/C(=C(\c1ccccc1)c1ccc(O)cc1)c1ccccc1 | 30 | – | 99 | 107 | 90 | 87 | – | – | – | – | – | – | – | – | –
12 | Cc1ccc(/C(=C(\C#N)c2ccccc2)c2ccc(O)cc2)cc1 | 60 | – | 53 | – | – | 87 | – | 119 | – | – | – | – | – | – | 87
13 | COc1ccc(C(=C(C#N)c2ccccc2)c2ccc(OC)cc2)cc1 | 8 | 100 | 34 | 98 | 92 | – | – | – | – | – | – | – | – | – | –
14 | CC(C)C=C(c1ccc(O)cc1)c1ccc(O)cc1 | 22 | 70 | 65 | – | 95 | – | – | – | 40 | 58 | 18 | 5 | – | 8400 | –
15 | Oc1ccc(C(=C2CCCCC2)c2ccc(O)cc2)cc1 | 12 | 81 | 97 | 111 | 91 | – | – | – | 12 | 26 | 4.51 | 23 | – | – | –
16 | COc1ccc(/C(=C(/C#N)c2ccccc2)c2ccc(O)cc2)cc1 | 13 | – | 25 | 100 | – | 100 | 100 | – | – | – | – | – | – | – | –
17 | N#CC(=C(c1ccccc1)c1ccccc1)c1ccc(O)cc1 | 8 | 113 | 90 | 92 | 103 | – | – | – | – | – | – | – | – | – | –

Row | Compound | Inhibition (MCF7S [1]) [%] | residual activity [2] [%] | Agonism (MCF7S [3]) [%] | residual activity [4] [%] | residual activity (Rattus norvegicus) [%] | residual activity [5] [%] | residual activity [6] [%] | residual activity ([6]; values are per cent of control) [%] | Inhibition (BT-20 [7]) [%] | RBA [8] [%] | EC50 (MCF7S [9]) [nM] | Antagonism (MCF7S [10]) [%] | IC30 (MCF7S [11]) [nM] | IC30 (BT-20 [12]) [nM] | residual activity [13] [%]
18 | CC(C)Oc1ccc(C(=C(C#N)c2ccccc2)c2ccc(OC(C)C)cc2)cc1 | 32 | 100 | 40 | 100 | 100 | – | – | – | – | – | – | – | – | – | –
19 | CCN(CC)CCOc1ccc(C(=C(C#N)c2ccccc2)c2ccc(OCCN(CC)CC)cc2)cc1 | 94 | 10 | 62 | 20 | 101 | – | – | – | – | – | – | – | – | – | –
20 | N#C/C(=C(\c1ccccc1)c1ccc(O)cc1)c1ccc(O)cc1 | 30 | 91 | 100 | 97 | 68 | – | – | – | – | – | – | – | – | – | –
21 | Cc1ccc(/C(=C(/C#N)c2ccc(O)cc2)c2ccc(O)cc2)cc1 | 35 | 80 | 69 | 113 | 90 | – | – | – | – | – | – | – | – | – | –
22 | CCN(CC)CCOc1ccc(C(C#N)=C(c2ccccc2)c2ccccc2)cc1 | 53 | 20 | 71 | 43 | 96 | – | – | – | – | – | – | – | – | – | –
23 | Cc1ccc(/C(=C(/C#N)c2ccccc2)c2ccc(O)cc2)cc1 | 38 | 95 | 55 | 107 | 77 | – | – | – | – | – | – | – | – | – | –
24 | NCC(=C(c1ccc(O)cc1)c1ccc(O)cc1)c1ccccc1 | 19 | 53 | 76 | 78 | 20 | – | – | – | 24 | 9.7 | 0.14 | 20 | – | 20000 | –
25 | N#C/C(=C(/c1ccccc1)c1ccc(O)cc1)c1ccc(O)cc1 | 17 | 87 | 98 | 94 | 86 | – | – | – | – | – | – | – | – | – | –
26 | N#CC(=C(c1ccc(O)cc1)c1ccc(O)cc1)c1ccccc1 | 30 | 42 | 62 | 94 | 50 | – | – | – | – | – | – | – | – | – | –
27 | N#CC(=C(c1ccccc1)c1ccccc1)c1ccccc1 | 16 | 106 | 68 | 126 | 106 | – | – | – | – | – | – | – | – | – | –
28 | CC(C)C(Cl)=C(c1ccc(O)cc1)c1ccc(O)cc1 | 30 | 83 | 96 | – | 85 | – | – | – | 45 | 70 | 0.16 | 12 | – | 7600 | –
29 | CC/C(=C(\c1ccccc1)c1ccc(OCCN(C)C)cc1)c1ccccc1 [TAMOXIFEN] | 49 | – | 21 | 49 | 107 | 21 | – | – | – | – | – | – | – | – | –
30 | Oc1ccc(C(=C2CCCCCC2)c2ccc(O)cc2)cc1 | 16 | 71 | 96 | – | 93 | – | – | – | 20 | 17 | 2.65 | 21 | – | – | –
31 | C[C@]12CC[C@@H]3c4ccc(O)cc4CC[C@H]3[C@@H]1CC[C@@H]2O [ESTRADIOL] | 25 | 89 | 100 | 77 | 99 | – | – | – | – | – | – | – | – | – | –
32 | CCN(CC)CCOc1ccc(/C(=C(\C#N)c2ccccc2)c2ccc(O)cc2)cc1 | 89 | 1 | 12 | 10 | 88 | – | – | – | – | – | – | – | – | – | –
33 | N#CC(=C(c1ccc(O)cc1)c1ccc(O)cc1)c1ccc(O)cc1 | 39 | 32 | 85 | 38 | 33 | – | – | – | – | – | – | – | – | – | –
34 | Cc1ccc(C(C#N)=C(c2ccc(O)cc2)c2ccc(O)cc2)cc1 | 38 | 38 | 71 | 84 | 46 | – | – | – | – | – | – | – | – | – | –
